Measured values gathered from unrelated publications.
Lines come from different studies, so protocols differ.
Target: Glycogen synthase kinase-3 alpha (GSK3A, Homo sapiens, UniProt P49840)

SMILES	read-out	technique	tested at	remaining binding [%]
COc1ccc2c(c1)O[C@@H](c1ccc(OC)c(OC)c1)C[C@H]2NC(=O)C1(c2ccc3c(c2)OC(F)(F)O3)CC1	cell-free assay	competition with immobilised ligand	1 µM	100
CCN1CCN(Cc2ccc(C(=O)Nc3ccc(C)c(Oc4ccc5c(c4)CC(=O)N5)c3)cc2C(F)(F)F)CC1	binding	competition with immobilised ligand	1 µM	100
CNC(=O)[C@@H]1CC[C@@H](n2c(-c3ccc4cnccc4c3)nc3ccc(C(=O)NCc4cccc(C(N)=O)c4)cc32)C1	binding	competition with immobilised ligand	1 µM	85
O=C(Nc1c[nH]nc1C(=O)NC1CCNCC1)c1cc(F)cc(F)c1	binding	competition with immobilised ligand	1 µM	14
O=C(NC[C@@H]1[C@H]2CN(C(=O)OCc3cc(C(F)(F)F)cc(C(F)(F)F)c3)C[C@@H]12)c1ccc2[nH]nnc2c1	cell-free assay	competition with immobilised ligand	1 µM	99
COc1cnc(Nc2cccc(S(N)(=O)=O)c2)nc1N1CCN(c2ccccc2)CC1	binding	competition with immobilised ligand	1 µM	99
O=C(Nc1cccnn1)N1CCC(=Cc2cccc(Oc3ccc(C(F)(F)F)cn3)c2)CC1	cell-free assay	competition with immobilised ligand	1 µM	100
Nc1ncc2c(n1)-c1c([nH]c3ccc(C#CC4CC4)cc13)CCCC2	binding	competition with immobilised ligand	1 µM	57
C[C@H]1CCN(c2nccc(-c3cnn4ncccc34)n2)C1	binding		1 µM	85
O=C(NCCCN1CCOCC1)c1ccc(Nc2ncc(Cl)c(-c3ccc(Cl)s3)n2)cc1	binding	competition with immobilised ligand	1 µM	43
COCCOc1nc(-c2ccc(Cl)nc2)nc2c1CN(C(=O)c1ncn3ccccc13)CC2	cell-free assay	competition with immobilised ligand	0.1 µM	100
FC(F)(F)Oc1cccc(-c2cnc3ccc(-c4ccncc4)nn23)c1	cell-free assay	competition with immobilised ligand	5 µM	44
COc1ccnn2ncc(-c3ccnc(N(C)C)n3)c12	binding		1 µM	96
Cc1cnc(Nc2ccc(C(=O)N3CCC(N4CCCC4)CC3)cc2)nc1-c1cc2ccccc2s1	binding	competition with immobilised ligand	1 µM	43
N[C@@H]1CCN(c2nccc(-c3cnn4ncccc34)n2)C1	binding		1 µM	100
C[C@@H](c1ccc(-n2cnc3c(N)ncnc32)cc1)N1CCc2nn(C)c(Cc3ccccc3)c2C1=O	binding	competition with immobilised ligand	0.1 µM	72
C[C@H](NC(=O)c1cnc2n1[C@](C)(Cc1ccc(C#N)cc1)C(=O)N2c1cc(Cl)c(F)c(Cl)c1)C(=O)NC1(c2ccccn2)CC1	cell-free assay	competition with immobilised ligand	1 µM	100
CN(CCCC(F)(F)F)c1nccc(-c2cnn3ncccc23)n1	binding		1 µM	100
CN(C)C(=O)Cn1cc(-c2nc([C@@](C)(c3ccc(-c4cnc(N)nc4)cc3)C3CC3)no2)cn1	cell-free assay	competition with immobilised ligand	1 µM	100
CN(C)c1ncc(F)c(-c2cnn3ncccc23)n1	binding		1 µM	82
O=C(c1ccc(Nc2ncc(Cl)c(-c3cc4ccccc4s3)n2)cc1)N1CCC(N2CCCC2)CC1	binding	competition with immobilised ligand	1 µM	11
